Source: article PMC2797757 (Journal of medicinal chemistry, 2009)
“Also recorded” adds a separate entry of the source.

What was measured:
[1] = tested on: Saccharomyces cerevisiae BY4741 wild type strain; experiment: Yeast toxicity protocol; type: cell-based; details: 20 μM, growth recorded after 3 days at 28 °C; for effect on viability/growth of BY4741 strain cells: 18 h incubation; for serial dilution to which cell growth was limited: 10-fold serial cell dilution
Procedure, shortened: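 S. cerevisiae BY4741 (MATa his3Δ1 leu2Δ0 met15Δ0 ura3Δ0) grown at 28 °C in SD minimal medium with 2% glucose. Exponential cells (5 × 10^6/mL) exposed to 20 μM for 18 h at 28 °C, then centrifuged, washed twice with water and resuspended in SD. Serial 10-fold dilutions incubated overnight at 28 °C, spotted on YPD plates, and growth scored after 3 days at 28 °C.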

[2] = tested on: tubulin; experiment: [3H]Colchicine binding assay; parameters: species or system bovine; details: Tubulin 1 μM; [3H]colchicine and inhibitor both 5 μM
[3] = tested on: HeLa cervical cancer cells; experiment: Cell viability/proliferation assay, HeLa; type: cell-based, human; details: 24 h, control cells = 100%
Procedure, shortened: (§1)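 Cells grown at 37 °C, 5% CO2, in D-MEM with 10% fetal calf serum, 4 mM glutamine and 2 mM pyruvate; HCT116/chr3 also got 500 μg/mL G418. Seeded at 1 × 10^3 cells/well and treated 24 h later for 24 h from a 10 mM DMSO stock. Vehicle control was 1% DMSO. Tetrazolium reagent added for 4 h at 37 °C, then absorbance read at 492 nm. Quadruplicate, three repeats; results are % of control, mean ± SD.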

[4] = tested on: HCT116/chr3 human colon cancer cells; experiment: Cell viability/proliferation assay, HCT116/chr3; type: cell-based; details: 24 h, control cells = 100%
Procedure, shortened: as §1

[5] = tested on: HEK, human embryonic kidney 293 cells; experiment: Growth inhibition, MTT, HEK; type: cell-based; details: read-out: HEK IC50 ± SD; MTT method; incubation 48 h
[6] = tested on: M14, human melanoma cells; experiment: Growth inhibition, MTT, M14; type: cell-based; details: read-out: M14 IC50 ± SD; MTT method; incubation 48 h
[7] = tested on: U937, human leukemic monocyte lymphoma cells; experiment: Growth inhibition, MTT, U937; type: cell-based; details: read-out: U937 IC50 ± SD; MTT method; incubation 48 h
[8] = tested on: HAOSMC: human aortic smooth muscle cells; experiment: Growth inhibition of nontransformed cells, HAOSMC; type: cell-based; details: read-out: HAOSMC IC50 ± SD
[9] = tested on: PtK2: potorous tridactylis kidney epithelial cells; experiment: Growth inhibition of nontransformed cells, PtK2; type: cell-based, Potorus tridactylis; details: read-out: PtK2 IC50 ± SD
[10] = tested on: A10, rat embryonic aortic smooth muscle cells; experiment: Growth inhibition of nontransformed cells, A10; type: cell-based; details: read-out: A10 IC50 ± SD
[11] = tested on: HUVEC: human umbilical vein endothelial cells; experiment: Growth inhibition of nontransformed cells, HUVEC; type: cell-based; details: read-out: HUVEC IC50 ± SD
[12] = tested on: MCF-7 human breast carcinoma cells; experiment: Growth of MCF-7 cells; type: cell-based; details: MCF7, 48 h, read-out: MCF-7 IC50 ± SD
[13] = tested on: HEK cells; experiment: Time-lapse microscopy, HEK cell morphology and growth; type: cell-based, human; details: 48 h treatment
[14] = tested on: M14 cells; experiment: Time-lapse microscopy, M14 cell morphology and growth; type: cell-based, human; details: 48 h treatment

Compound: COc1cc(Cn2cccc2C(=O)O)cc(OC)c1OC [Compound 54, 1-(3,4,5-Trimethoxybenzyl)-1H-pyrrole-2-carboxylic acid]
- effect on viability/growth of BY4741 strain cells [1]: effectively inhibited growth; also recorded: strongly reduced the viability
- serial dilution to which cell growth was limited [1]: first dilution

Compound: Methyl 5-Bromo-3-(3,4,5-trimethoxybenzyl)-1H-indole-2-carboxylate [Compound 29]
- inhibition colchicine binding (% ± SD) [2]: 59±7%
- % of cell proliferation, HeLa ([3]; 0.5 μM): 52±0.4%
- % of cell proliferation, HeLa ([3]; 1 μM): 45±1.6%
- % of cell proliferation, HCT116/chr3 ([4]; 0.5 μM): 51±4.6%
- % of cell proliferation, HCT116/chr3 ([4]; 1 μM): 51±1.6%
- IC50 [5]: 160 ± 5 nM
- IC50 [6]: 120 ± 10 nM
- IC50 [7]: 159 ± 10 nM
- IC50 [8]: 35 ± 7 nM
- IC50 [9]: 270 ± 100 nM
- IC50 [10]: 230 ± 100 nM
- IC50 [11]: 140 ± 20 nM
- effect on viability/growth of BY4741 strain cells [1]: significant BY4741 inhibition
- serial dilution to which cell growth was limited [1]: third dilution

Compound: CCOC(=O)c1[nH]c2ccc(Cl)cc2c1Sc1cc(OC)c(OC)c(OC)c1 [Compound 18]
- IC50 [12]: 110 ± 2 nM

Compound: Ethyl 5-Bromo-3-(3,4,5-trimethoxyphenylthio)-1H-indole-2-carboxylate [Compound 30]
- inhibition colchicine binding (% ± SD) [2]: 62±7%

Compound: Methyl 5-Methoxy-3-(3,4,5-trimethoxybenzoyl)-1H-indole-2-carboxylate [Compound 39]
- inhibition colchicine binding (% ± SD) [2]: 78±6%
- % of cell proliferation, HeLa ([3]; 0.5 μM): 55±0.7%
- % of cell proliferation, HeLa ([3]; 1 μM): 54±0.3%
- % of cell proliferation, HCT116/chr3 ([4]; 0.5 μM): 57±3.4%
- % of cell proliferation, HCT116/chr3 ([4]; 1 μM): 55±1.2%
- IC50 [5]: 140 ± 1 nM
- IC50 [6]: 100 ± 5 nM
- IC50 [7]: 155 ± 10 nM
- IC50 [8]: 35 ± 7 nM
- IC50 [9]: 190 ± 20 nM
- IC50 [10]: 95 ± 80 nM
- IC50 [11]: 110 ± 60 nM
- effect on viability/growth of BY4741 strain cells [1]: significant inhibitory effects
- effect on HEK cell morphology [13]: significant morphologic changes
- effect on M14 cell morphology [14]: significant morphologic changes

Compound: Ethyl 5-Bromo-3-(3,4,5-trimethoxybenzyl)-1H-indole-2-carboxylate [Compound 32]
- inhibition colchicine binding (% ± SD) [2]: 53±4%

Compound: Methyl 5-Methoxy-3-(3,4,5-trimethoxybenzyl)-1H-indole-2-carboxylate [Compound 41]
- inhibition colchicine binding (% ± SD) [2]: 59±1%
- % of cell proliferation, HeLa ([3]; 0.5 μM): 52±0.7%
- % of cell proliferation, HeLa ([3]; 1 μM): 51±0.2%
- % of cell proliferation, HCT116/chr3 ([4]; 0.5 μM): 69±6.7%
- % of cell proliferation, HCT116/chr3 ([4]; 1 μM): 69±0.3%
- IC50 [5]: 181 ± 3 nM
- IC50 [6]: 137 ± 5 nM
- IC50 [7]: 189 ± 5 nM
- IC50 [8]: 70 ± 10 nM
- IC50 [9]: 190 ± 200 nM
- IC50 [10]: 130 ± 100 nM
- IC50 [11]: 170 ± 50 nM
- effect on HEK cell morphology [13]: significant morphologic changes
- effect on M14 cell morphology [14]: significant morphologic changes

Compound: COc1cc(Sc2c[nH]c3ccc(Cl)cc23)cc(OC)c1OC [Compound 12]
- IC50 [12]: 77 ± 7 nM

Compound: Ethyl 5-Methoxy-3-(3,4,5-trimethoxybenzoyl)-1H-indole-2-carboxylate [Compound 43]
- inhibition colchicine binding (% ± SD) [2]: 49±4%

Compound: Ethyl 5-Bromo-3-(3,4,5-trimethoxybenzoyl)-1H-indole-2-carboxylate [Compound 31]
- inhibition colchicine binding (% ± SD) [2]: 58±2%

Compound: Methyl 5-Bromo-3-(3,4,5-trimethoxybenzoyl)-1H-indole-2-carboxylate [Compound 28]
- inhibition colchicine binding (% ± SD) [2]: 67±4%
- % of cell proliferation, HeLa ([3]; 0.5 μM): 41±1.1%
- % of cell proliferation, HeLa ([3]; 1 μM): 47±0.4%
- % of cell proliferation, HCT116/chr3 ([4]; 0.5 μM): 59±0.2%
- % of cell proliferation, HCT116/chr3 ([4]; 1 μM): 66±3.5%
- IC50 [5]: 131 ± 3 nM
- IC50 [7]: 191 ± 7 nM
- IC50 [8]: 55 ± 40 nM
- IC50 [9]: 110 ± 60 nM
- IC50 [10]: 280 ± 40 nM
- IC50 [11]: 150 nM

Compound: Ethyl 5-Methoxy-3-(3,4,5-trimethoxybenzyl)-1H-indole-2-carboxylate [Compound 45]
- inhibition colchicine binding (% ± SD) [2]: 42±4%

Compound: COc1cc(Sc2c[nH]c3ccccc23)cc(OC)c1OC [Compound 3]
- IC50 [12]: 34 ± 9 nM

Compound: Methyl 5-Bromo-3-(3,4,5-trimethoxyphenylthio)-1H-indole-2-carboxylate [Compound 27]
- inhibition colchicine binding (% ± SD) [2]: 75±3%
- % of cell proliferation, HeLa ([3]; 0.5 μM): 53±0.1%
- % of cell proliferation, HeLa ([3]; 1 μM): 60±0.1%
- % of cell proliferation, HCT116/chr3 ([4]; 0.5 μM): 57±0.9%
- % of cell proliferation, HCT116/chr3 ([4]; 1 μM): 62±1.9%
- IC50 [5]: 189 ± 5 nM
- IC50 [6]: 155 ± 9 nM
- IC50 [7]: 177 ± 10 nM
- IC50 [8]: 100 ± 30 nM
- IC50 [9]: 280 ± 30 nM
- IC50 [10]: 230 ± 100 nM
- IC50 [11]: 140 ± 20 nM

Compound: (5-Bromo-1H-indol-3-yl)(3,4,5-trimethoxyphenyl)methanone [Compound 25]
- inhibition colchicine binding (% ± SD) [2]: 45±5%

Compound: methyl 5-methoxy-3-(3,4,5-trimethoxyphenylthio)-1H-indole-2-carboxylate [Compound 36]
- effect on viability/growth of BY4741 strain cells [1]: significant inhibitory effects

Compound: COC(=O)c1[nH]c2ccccc2c1Sc1cc(OC)c(OC)c(OC)c1 [Compound 6]
- IC50 [12]: 25 ± 1 nM

Compound: (5-Methoxy-1H-indol-3-yl)-(3,4,5-trimethoxyphenyl)methanone [Compound 34]
- inhibition colchicine binding (% ± SD) [2]: 32±7%
